Assay results: ChEMBL document CHEMBL2346664, “Synthesis, characterization and in vitro anticancer evaluation of novel 1,2,4-triazolin-3-one derivatives” (2013)

Experiments:
Type in all cases: functional
[1] = system: TK-10; assay: Growth inhibition of human TK10 cells assessed as cell growth at 10 uM after 48 hrs by sulforhodamine B assay; settings: TK-10, 48 h, read-out: Activity
Outline: (§1)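 NCI-60 single-dose screen at 10^-5 M. Cells plated at 5,000–40,000/well by doubling time and grown 24 h at 37 °C, 5% CO2, then drug added from DMSO stock for 48 h continuous exposure. Adherent cells fixed with cold TCA (final 10%), suspension cells with 16% TCA. SRB stain read at 515 nm. Reported as growth percent relative to untreated controls and time-zero plates.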

[2] = Growth inhibition of human NCI-ADR-RES cells assessed as cell growth at 10 uM after 48 hrs by sulforhodamine B assay; settings: read-out: Activity
Outline: (§2)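 NCI-60 primary single-dose screen at 10^-5 M, 48 h continuous exposure. Adherent cells were fixed with cold TCA (10% final) and suspension cells with 16% final TCA, then stained with 0.4% SRB in 1% acetic acid. Bound dye was solubilized in 10 mM Tris base and read at 515 nm. Output is growth percent relative to untreated controls, and GI% is 100 minus growth percent.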

[3] = Growth inhibition of human Hs 578T cells assessed as cell growth at 10 uM after 48 hrs by sulforhodamine B assay; settings: read-out: Activity; outline: as §2
[4] = Growth inhibition of human HCC2998 cells assessed as cell growth at 10 uM after 48 hrs by sulforhodamine B assay; settings: HCC 2998, 48 h, read-out: Activity; outline: as §2
[5] = system: U-251; assay: Growth inhibition of human U251 cells assessed as cell growth at 10 uM after 48 hrs by sulforhodamine B assay; settings: U-251, 48 h, read-out: Activity; outline: as §1
[6] = system: SF-268; assay: Growth inhibition of human SF268 cells assessed as cell growth at 10 uM after 48 hrs by sulforhodamine B assay; settings: SF-268, 48 h, read-out: Activity; outline: as §1
[7] = system: CCRF-CEM; assay: Growth inhibition of human CCRF-CEM cells assessed as cell growth at 10 uM after 48 hrs by sulforhodamine B assay; settings: read-out: Activity
Outline: (§3)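 NCI-60 primary screen at a single dose of 10^-5 M. Output is mean growth percent of treated cells relative to untreated controls, where values between 0 and 100 indicate growth inhibition and values below 0 indicate cytotoxicity. Cells were plated 24 h before drug, incubated 48 h at 37 °C, 5% CO2, and stained with SRB after TCA fixation. Suspension cells were fixed with 80% TCA (16% final).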

[8] = system: MCF7; assay: Growth inhibition of human MCF7 cells assessed as cell growth at 10 uM after 48 hrs by sulforhodamine B assay; settings: MCF7, 48 h, read-out: Activity; outline: as §2
[9] = system: UACC-257; assay: Growth inhibition of human UACC257 cells assessed as cell growth at 10 uM after 48 hrs by sulforhodamine B assay; settings: UACC-257, 48 h, read-out: Activity; outline: as §1
[10] = system: SNB-75; assay: Growth inhibition of human SNB75 cells assessed as cell growth at 10 uM after 48 hrs by sulforhodamine B assay; settings: SNB-75, 48 h, read-out: Activity; outline: as §1
[11] = system: MDA-MB-468; assay: Growth inhibition of human MDA-MB-468 cells assessed as cell growth at 10 uM after 48 hrs by sulforhodamine B assay; settings: MDA-MB-468, 48 h, read-out: Activity; outline: as §2
[12] = system: COLO 205; assay: Growth inhibition of human COLO205 cells assessed as cell growth at 10 uM after 48 hrs by sulforhodamine B assay; settings: COLO 205, 48 h, read-out: Activity; outline: as §2
[13] = system: LOX IMVI; assay: Growth inhibition of human LOXIMVI cells assessed as cell growth at 10 uM after 48 hrs by sulforhodamine B assay; settings: read-out: Activity; outline: as §2
[14] = system: OVCAR-3; assay: Growth inhibition of human OVCAR3 cells assessed as cell growth at 10 uM after 48 hrs by sulforhodamine B assay; settings: OVCAR-3, 48 h, read-out: Activity; outline: as §1
[15] = system: M14; assay: Growth inhibition of human M14 cells assessed as cell growth at 10 uM after 48 hrs by sulforhodamine B assay; settings: M14, 48 h, read-out: Activity; outline: as §2
[16] = system: SK-MEL-2; assay: Growth inhibition of human SK-MEL-2 cells assessed as cell growth at 10 uM after 48 hrs by sulforhodamine B assay; settings: SK-MEL-2, 48 h, read-out: Activity; outline: as §1
[17] = system: T47D; assay: Growth inhibition of human T47D cells assessed as cell growth at 10 uM after 48 hrs by sulforhodamine B assay; settings: read-out: Activity; outline: as §1
[18] = system: RPMI-8226; assay: Growth inhibition of human RPMI8226 cells assessed as cell growth at 10 uM after 48 hrs by sulforhodamine B assay; settings: RPMI-8226, 48 h, read-out: Activity; outline: as §1
[19] = system: ACHN; assay: Growth inhibition of human ACHN cells assessed as cell growth at 10 uM after 48 hrs by sulforhodamine B assay; settings: read-out: Activity; outline: as §3
[20] = system: Malme-3M; assay: Growth inhibition of human MALME-3M cells assessed as cell growth at 10 uM after 48 hrs by sulforhodamine B assay; settings: read-out: Activity; outline: as §2
[21] = system: HCT-15; assay: Growth inhibition of human HCT15 cells assessed as cell growth at 10 uM after 48 hrs by sulforhodamine B assay; settings: HCT-15, 48 h, read-out: Activity; outline: as §2
[22] = system: A549; assay: Growth inhibition of human A549 cells assessed as cell growth at 10 uM after 48 hrs by sulforhodamine B assay; settings: A549, 48 h, read-out: Activity; outline: as §3
[23] = system: PC-3; assay: Growth inhibition of human PC3 cells assessed as cell growth at 10 uM after 48 hrs by sulforhodamine B assay; settings: PC-3, 48 h, read-out: Activity; outline: as §1
[24] = system: SK-OV-3; assay: Growth inhibition of human SKOV3 cells assessed as cell growth at 10 uM after 48 hrs by sulforhodamine B assay; settings: SK-OV-3, 48 h, read-out: Activity; outline: as §1
[25] = system: NCI-H322M; assay: Growth inhibition of human NCI-H322M cells assessed as cell growth at 10 uM after 48 hrs by sulforhodamine B assay; settings: read-out: Activity; outline: as §1
[26] = system: RXF 393; assay: Growth inhibition of human RXF393 cells assessed as cell growth at 10 uM after 48 hrs by sulforhodamine B assay; settings: RXF 393, 48 h, read-out: Activity; outline: as §1
[27] = system: MDA-MB-231; assay: Growth inhibition of human MDA-MB-231 cells assessed as cell growth at 10 uM after 48 hrs by sulforhodamine B assay; settings: MDA-MB-231, 48 h, read-out: Activity; outline: as §2
[28] = system: OVCAR-4; assay: Growth inhibition of human OVCAR4 cells assessed as cell growth at 10 '-5 M after 48 hrs by sulforhodamine B assay; settings: OVCAR-4, 48 h, read-out: Activity
[29] = Growth inhibition of human Hs 578T cells assessed as growth inhibition at 10 uM after 48 hrs by sulforhodamine B assay; settings: read-out: GI
[30] = system: ACHN; assay: Growth inhibition of human ACHN cells assessed as cell growth at 10 '-5 M after 48 hrs by sulforhodamine B assay; settings: read-out: Activity
Outline: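 Percent growth at each of the five concentrations of the 48 h continuous-exposure NCI SRB screen. Drug stocks were in DMSO at 400× the top final concentration and diluted in medium with gentamicin. Growth was calculated as [(Ti-Tz)/(C-Tz)]×100 when Ti ≥ Tz, or [(Ti-Tz)/Tz]×100 when Ti < Tz. Tz plates were fixed at drug addition; untreated wells served as control. Absorbance was read at 515 nm.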

Structure (SMILES): Cc1nn(-c2ccc(Cl)cc2)c(=O)n1CCN1CCOCC1
- growth at 10 µM [1]: 64.4%
- growth at 10 µM [2]: 75.9%
- growth at 10 µM [3]: 42.7%
- growth at 10 µM [4]: 91.3%
- growth at 10 µM [5]: 42.9%
- growth at 10 µM [6]: 48.4%
- growth at 10 µM [7]: 63.2%
- growth at 10 µM [8]: 73.4%
- growth at 10 µM [9]: 73.4%
- growth at 10 µM [10]: 7.65%
- growth at 10 µM [11]: 90.3%
- growth at 10 µM [12]: 107%
- growth at 10 µM [13]: 81.6%
- growth at 10 µM [14]: 79.2%
- growth at 10 µM [15]: 69.8%
- growth at 10 µM [16]: 61.1%
- growth at 10 µM [17]: 78.3%
- growth at 10 µM [18]: 83.1%
- growth at 10 µM [19]: 38.7%
- growth at 10 µM [20]: 59.1%
- growth at 10 µM [21]: 74.2%
- growth at 10 µM [22]: 56.4%
- growth at 10 µM [23]: 80.8%
- growth at 10 µM [24]: 42.8%
- growth at 10 µM [25]: 92.2%
- growth at 10 µM [26]: 42.1%
- growth at 10 µM [27]: 57.3%

Structure (SMILES): Cc1cc(=O)oc2cc(OCCn3c(C)nn(-c4ccc(Cl)cc4)c3=O)ccc12
- growth at 10 µM [1]: 59.6%
- growth at 10 µM [2]: 24.7%
- growth at 10 µM [3]: 34.8%
- growth at 10 µM [4]: 46.7%
- growth at 10 µM [5]: 31.4%
- growth at 10 µM [6]: 50.3%
- growth at 10 µM [7]: 13.4%
- growth at 10 µM [8]: 15.8%
- growth at 10 µM [9]: 22.5%
- growth at 10 µM [10]: 20.4%
- growth at 10 µM [11]: 16.1%
- growth at 10 µM [12]: 10.6%
- growth at 10 µM [28]: -1%
- growth at 10 µM [13]: 48%
- growth at 10 µM [14]: 14.8%
- growth at 10 µM [15]: 14.7%
- growth at 10 µM [16]: 3.55%
- growth at 10 µM [17]: 47.4%
- growth at 10 µM [18]: 31%
- growth at 10 µM [19]: 41.9%
- inhibition of growth at 10 µM [29]: 65.2%
- growth at 10 µM [20]: 32.9%
- growth at 10 µM [21]: 17.7%
- growth at 10 µM [30]: 35%
- growth at 10 µM [22]: 30.2%
- growth at 10 µM [23]: 48.5%
- growth at 10 µM [24]: 41.1%
- growth at 10 µM [25]: 58.7%
- growth at 10 µM [26]: 37.4%
- growth at 10 µM [27]: 47.5%
